ChEMBL document CHEMBL3808334, “Synthesis and in vitro evaluation of novel triazine analogues as anticancer agents and their interaction studies with bovine serum albumin” (Eur J Med Chem, 2016)

How the values were obtained:
Format in all cases: ADME
Conditions in all cases: cattle, isolated protein; call rule not given here
Albumin [1] = biological target: T1, Albumin (Bos taurus, UniProt P02769); test: Binding affinity to bovine serum albumin assessed as hyperchromicity in absorption spectra up to 20 uM after 5 mins by UV-visible spectroscopic analysis relative to control
T1 sequence (P02769 whole entry): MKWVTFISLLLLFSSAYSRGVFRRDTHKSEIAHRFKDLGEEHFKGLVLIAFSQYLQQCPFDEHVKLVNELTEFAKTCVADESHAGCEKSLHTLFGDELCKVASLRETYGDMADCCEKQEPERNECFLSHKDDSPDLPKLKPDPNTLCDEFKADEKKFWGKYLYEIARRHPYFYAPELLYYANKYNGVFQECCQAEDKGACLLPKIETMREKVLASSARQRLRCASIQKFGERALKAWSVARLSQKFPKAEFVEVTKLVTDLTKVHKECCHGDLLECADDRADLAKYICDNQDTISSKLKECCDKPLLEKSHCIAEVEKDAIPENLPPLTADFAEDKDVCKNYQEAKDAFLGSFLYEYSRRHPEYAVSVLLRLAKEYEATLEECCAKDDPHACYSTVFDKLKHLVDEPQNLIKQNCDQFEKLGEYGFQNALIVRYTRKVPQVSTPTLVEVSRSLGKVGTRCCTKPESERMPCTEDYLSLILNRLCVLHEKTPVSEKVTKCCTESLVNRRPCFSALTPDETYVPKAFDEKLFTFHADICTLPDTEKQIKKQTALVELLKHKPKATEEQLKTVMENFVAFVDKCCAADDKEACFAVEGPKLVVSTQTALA
Procedure, shortened: (§1)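 UV-visible absorption titration of 10 µM BSA in 0.1 M phosphate buffer pH 7.4 with increasing compound, 0–20 µM. Compounds diluted from DMSO stocks into buffer. Spectra recorded 200–800 nm in a 1 cm quartz cell at 300 K after 5 min equilibration. The BSA band is at 279 nm; changes are compared with BSA alone.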

Albumin [2] = biological target: T1, Albumin; test: Binding affinity to bovine serum albumin assessed as enhancement in emission spectra up to 20 uM by fluorescence spectroscopic analysis relative to control
Procedure, shortened: (§2)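 Fluorescence titration of 10 µM BSA in 0.1 M phosphate buffer pH 7.4 with compound at 0–20 µM, diluted from DMSO stocks. Excitation 280 nm, slit 10 nm, 1 cm quartz cell, 300 K. Changes in the 350 nm Trp emission, new bands near 370–373 nm and isoemissive points are read against BSA alone.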

Albumin [3] = biological target: T1, Albumin; test: Binding affinity to bovine serum albumin assessed as red shift in emission intensity up to 20 uM by fluorescence spectroscopic analysis relative to control; procedure, shortened: as §2
Albumin [4] = biological target: T1, Albumin; test: Binding affinity to bovine serum albumin assessed as binding constant in emission spectra by Benesie-Hildebrand plot analysis
Procedure, shortened: (§3)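 BSA, 10 µM, in 0.1 M phosphate buffer pH 7.4, titrated with compound (0–20 µM per the figure; diluted from 10⁻³ mol L⁻¹ DMSO stocks). Run at 300 K in a 1 cm quartz cell. UV spectra taken 200–800 nm after 5 min equilibration; fluorescence excited at 280 nm, emission 351 nm, slit 10 nm. K is the intercept/slope ratio of a linear fit of 1/(A₀−A) or 1/(F₀−F) vs 1/[compound].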

Albumin [5] = biological target: T1, Albumin; test: Binding affinity to bovine serum albumin assessed as binding constant in absorption spectra by Benesie-Hildebrand plot analysis; procedure, shortened: as §3
Albumin [6] = biological target: T1, Albumin; test: Binding affinity to bovine serum albumin assessed as isoemissive point up to 20 uM by fluorescence spectroscopic analysis relative to control; procedure, shortened: as §2
Albumin [7] = biological target: T1, Albumin; test: Binding affinity to bovine serum albumin assessed as change in hyperchromicity in absorption spectra up to 20 uM after 5 mins by UV-visible spectroscopic analysis relative to control; procedure, shortened: as §1
Albumin [8] = biological target: T1, Albumin; test: Binding affinity to bovine serum albumin up to 20 uM after 5 mins by fluorescence spectroscopic analysis; procedure, shortened: as §2

| Structure (SMILES) | Activity (Albumin [1]) | Activity (Albumin [2]) | Activity (Albumin [3]) | K (Albumin [4]) | K (Albumin [5]) | Activity (Albumin [6]) | Activity (Albumin [7]) | Activity (Albumin [8]) |
| --- | --- | --- | --- | --- | --- | --- | --- | --- |
| c1ccc(CNc2nc(Nc3ccc(-c4nc5ccccc5[nH]4)cc3)nc(N3CCOCC3)n2)cc1 | 88.44% | 42.06% | 24 nm | 1.8 ×10⁵ /M | 1.2 ×10⁴ /M | 352 nm | – | – |
| c1coc(-c2nc(Nc3ccc(-c4nc5ccccc5[nH]4)cc3)nc(N3CCOCC3)n2)c1 | – | – | – | – | – | – | Not Active | Not Active |
| CN1CCN(c2nc(Nc3ccc(-c4nc5ccccc5[nH]4)cc3)nc(N3CCOCC3)n2)CC1 | 75.98% | 77.53% | 22 nm | 2.6 ×10⁴ /M | 8.5 ×10⁴ /M | 339 nm | – | – |
| c1csc(-c2nc(Nc3ccc(-c4nc5ccccc5[nH]4)cc3)nc(N3CCOCC3)n2)c1 | – | – | – | – | – | – | Not Active | Not Active |
| FC(F)(F)c1ccc(-c2nc(Nc3ccc(-c4nc5ccccc5[nH]4)cc3)nc(N3CCOCC3)n2)cc1 | – | – | – | – | – | – | Not Active | Not Active |
| OCCN1CCN(c2nc(Nc3ccc(-c4nc5ccccc5[nH]4)cc3)nc(N3CCOCC3)n2)CC1 | 68.72% | 73.21% | 25 nm | 5.4 ×10⁴ /M | 1.2 ×10⁵ /M | 343 nm | – | – |
| c1ccc2[nH]c(-c3ccc(Nc4nc(NCCN5CCOCC5)nc(N5CCOCC5)n4)cc3)nc2c1 | 85.95% | 57.22% | 23 nm | 5.7 ×10⁴ /M | 8.4 ×10⁴ /M | 345 nm | – | – |

More lines, now with the values ahead:

| Activity (Albumin [1]) | Activity (Albumin [2]) | Activity (Albumin [3]) | K (Albumin [4]) | K (Albumin [5]) | Activity (Albumin [6]) | Activity (Albumin [7]) | Activity (Albumin [8]) | Structure (SMILES) |
| --- | --- | --- | --- | --- | --- | --- | --- | --- |
| 85.87% | 23.12% | 17 nm | 1.6 ×10⁵ /M | 1 ×10⁵ /M | 349 nm | – | – | c1ccc2[nH]c(-c3ccc(Nc4nc(NC5CCCCC5)nc(N5CCOCC5)n4)cc3)nc2c1 |
| 70.53% | 69.01% | 22 nm | 1.3 ×10⁵ /M | 6.3 ×10⁴ /M | 347 nm | – | – | NCCNc1nc(Nc2ccc(-c3nc4ccccc4[nH]3)cc2)nc(N2CCOCC2)n1 |
| 90.6% | 71.82% | 23 nm | 8 ×10⁴ /M | 9.5 ×10⁴ /M | 340 nm | – | – | OCCNc1nc(Nc2ccc(-c3nc4ccccc4[nH]3)cc2)nc(N2CCOCC2)n1 |
| 72.93% | 63.43% | 24 nm | 6.9 ×10⁴ /M | 7 ×10⁴ /M | 350 nm | – | – | c1ccc2[nH]c(-c3ccc(Nc4nc(N5CCOCC5)nc(N5CCOCC5)n4)cc3)nc2c1 |
| 65.29% | 68.99% | 22 nm | 5.4 ×10⁴ /M | 1 ×10⁵ /M | 341 nm | – | – | c1ccc2[nH]c(-c3ccc(Nc4nc(N5CCCC5)nc(N5CCOCC5)n4)cc3)nc2c1 |
| – | – | – | – | – | – | Not Active | Not Active | NNc1nc(Nc2ccc(-c3nc4ccccc4[nH]3)cc2)nc(N2CCOCC2)n1 |
